ChEMBL document CHEMBL2169854, “New insight into the central benzodiazepine receptor-ligand interactions: design, synthesis, biological evaluation, and molecular modeling of 3-substituted 6-phenyl-4H-imidazo[1,5-a][1,4]benzodiazepines and related compounds” (J Med Chem, 2011)
Active and inactive are the calls of the source. The rule behind the calls is not given here.

Legend:
[1] = Displacement of [3H]flumazenil from central benzodiazepine receptor in bovine cortical membrane after 90 mins by beta liquid scintillation counting; format: cell membranes, Bos taurus
Outline: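 At least six concentrations spanning 3 log units were tested in 2% DMSO. Ki was obtained by Cheng–Prusoff (Kd 0.85 nM bovine, 0.91 nM human), mean of three determinations.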

[2] = Displacement of [3H]flumazenil from central benzodiazepine receptor in human cortical membrane after 90 mins by beta liquid scintillation counting; format: cell membranes
[3] = species: Bos taurus; experiment: Ratio of Ki for central benzodiazepine receptor in bovine cortical membrane to Ki for central benzodiazepine receptor in bovine cortical membrane in presence of 50 uM GABA; format: cell membranes
[4] = species: Homo sapiens; experiment: Ratio of Ki for central benzodiazepine receptor in human cortical membrane to Ki for central benzodiazepine receptor in human cortical membrane in presence of 50 uM GABA; format: cell membranes
[5] = species: Rattus norvegicus; experiment: Antagonist activity at central benzodiazepine receptor in Sprague-Dawley rat cerebrocortical synaptoneurosomes assessed as effect on GABA-induced [36]chloride ion flow after 10 seconds by beta liquid scintillation counting; format: functional
Outline: (§1)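 Cerebral cortex from male Sprague-Dawley rats was homogenised and filtered, and synaptoneurosomes were washed in HEPES pH 7 buffer (145 mM NaCl, 5 mM KCl, 5 mM MgCl2, 1 mM CaCl2, 10 mM glucose). Aliquots of 1.5–2 mg protein were preincubated 10 min at 30 C. Drug was added with 0.2 μCi 36Cl−, uptake was stopped at 10 s, and filter-bound radioactivity was counted by scintillation.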

[6] = target: T1, GABA-A receptor; alpha-1/beta-2/gamma-2 (Homo sapiens) (UniProt P14867+P47870+P18507); experiment: (§2) Modulation of human recombinant GABA-A alpha1beta2gamma2L receptor expressed in Xenopus laevis oocytes assessed as effect on GABA-induced chloride current at 1 uM incubated 60 seconds before addition of GABA measured after 30 seconds at holding potential -70 mV by two-microelectrode voltage clamp technique relative to control; format: cell-based; conditions: Oocyte
[7] = target: T1, GABA-A receptor; alpha-1/beta-2/gamma-2 (Homo sapiens); experiment: as §2, with “at 10” for “at 1”; format: cell-based; conditions: Oocyte
[8] = target: T2, GABA A receptor alpha-1/beta-1/gamma-2 (Homo sapiens) (UniProt P14867+P18507+P18505); experiment: as §2, with “alpha1beta1gamma2L” for “alpha1beta2gamma2L”; format: cell-based; conditions: Oocyte
[9] = target: T2, GABA A receptor alpha-1/beta-1/gamma-2 (Homo sapiens); experiment: as §2, with “alpha1beta1gamma2L” for “alpha1beta2gamma2L”, “10” for “1”; format: cell-based; conditions: Oocyte
[10] = tested on: Oocyte; experiment: as §2, with “alpha5beta2gamma2L” for “alpha1beta2gamma2L”; format: cell-based
[11] = tested on: Oocyte; experiment: as §2, with “alpha5beta2gamma2L” for “alpha1beta2gamma2L”, “10” for “1”; format: cell-based
[12] = target: T1, GABA-A receptor; alpha-1/beta-2/gamma-2 (Homo sapiens); experiment: (§3) Antagonist at human recombinant GABA-A alpha1beta2gamma2L receptor expressed in Xenopus laevis oocytes assessed as blockade of diazepam-induced potentiation of GABA-induced chloride current at 10 uM incubated 60 seconds before addition of GABA measured after 30 seconds at holding potential -70 mV by two-microelectrode voltage clamp technique; format: functional, cell-based; conditions: Oocyte
Outline: (§4)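 Oocytes expressing human α1β2γ2L, α2β1γ2L or α5β2γ2L receptors were clamped at −70 mV. Compound at 10 μM was tested against the enhancement of the GABA EC10 response by 1.0 μM diazepam, with 60 s preapplication and 30 s coapplication. The response was expressed as percent potentiation, from 2–3 oocytes.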

[13] = target: T2, GABA A receptor alpha-1/beta-1/gamma-2 (Homo sapiens); experiment: as §3, with “alpha1beta1gamma2L” for “alpha1beta2gamma2L”; format: functional, cell-based; conditions: Oocyte
[14] = tested on: Oocyte; experiment: as §3, with “alpha5beta2gamma2L” for “alpha1beta2gamma2L”; format: functional, cell-based; outline: as §4
[15] = species: Rattus norvegicus; experiment: Agonist activity at central benzodiazepine receptor in Sprague-Dawley rat cerebrocortical synaptoneurosomes assessed as increase in GABA-induced [36]chloride ion flow after 10 seconds by beta liquid scintillation counting; format: functional; outline: as §1
[16] = tested on: Mus musculus; experiment: Anxiolytic effect in mouse assessed as increase in time spent in light compartment at 1 mg/kg, ip by light/dark box test; format: functional, organism-based; design: dose 1 mg/kg
Outline: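 Male mice were used. Compound was given orally as a suspension in 1% CMC; diazepam was given ip in saline; volume 10 mL/kg. Each mouse was placed in the lit side of a two-compartment light/dark box and observed for 5 min, scoring time in the light and transfers. Groups were compared by ANOVA with Fisher PLSD.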

[17] = tested on: Mus musculus; experiment: Myorelaxant activity in mouse assessed as motor coordination measuring number of falls at 1 mg/kg, ip measured for 30 seconds after 45 mins of compound administration by rotarod test; format: functional, organism-based; design: dose 1 mg/kg
[18] = target: T1, GABA-A receptor; alpha-1/beta-2/gamma-2 (Homo sapiens); experiment: as §2, with “at 0.01” for “at 1”; format: cell-based; conditions: Oocyte
[19] = target: T1, GABA-A receptor; alpha-1/beta-2/gamma-2 (Homo sapiens); experiment: as §2, with “at 0.1” for “at 1”; format: cell-based; conditions: Oocyte

Row | SMILES | Ki [1] [nM] | Ki [2] [nM] | Ratio Ki [3] | also measured
1 | CCOC(=O)c1ncn2c1CN=C(c1ccc(OC)cc1)c1cc(Cl)ccc1-2 | 210 | 227 | – | –
2 | CC(C)(C)OC(=O)c1ncn2c1CN=C(c1ccc(Cl)cc1)c1cc(Cl)ccc1-2 | 1300 | – | – | –
3 | O=C1OCCC2N=C(c3ccccc3)c3ccccc3-n3cnc1c32 (stereo unspecified) | 283 | – | 0.95 | –
4 | CN(C)C(=O)c1ncn2c1CN=C(c1ccc(Cl)cc1)c1cc(Cl)ccc1-2 | > 10000 | – | – | –
5 | NC(=O)c1ncn2c1CN=C(c1ccc(Cl)cc1)c1cc(Cl)ccc1-2 | > 10000 | – | – | –
6 | CCOC(=O)c1ncn2c1C(C)N=C(c1ccc(F)cc1)c1cc(F)ccc1-2 (stereo unspecified) | 510 | 550 | 1.19 | –
7 | CCOC(=O)c1ncn2c1CN=C(c1ccc(F)cc1)c1ccccc1-2 | 11.5 | 20.8 | 0.77 | Ratio Ki [4]: 0.96; Activity [5]: Active
8 | CCOC(=O)c1ncn2c1CN=C(c1cccc([N+](=O)[O-])c1)c1cc(F)ccc1-2 | – | – | – | Activity [6]: 14%; Activity [7]: -24%; Activity [8]: 10%; Activity [9]: -3.3%; Activity [10]: 27%; Activity [11]: -2.5%; Activity [12]: Active; Activity [13]: Active; Activity [14]: Active
9 | CCOC(=O)c1ncn2c1C(C)N=C(c1ccccc1)c1ccccc1-2 (stereo unspecified) | 453 | 750 | 1.3 | –
10 | CCOC(=O)c1ncn2c1CN=C(c1cccc([N+](=O)[O-])c1)c1cc(Cl)ccc1-2 | 1.7 | 2.3 | 0.99 | Ratio Ki [4]: 0.98; Activity [5]: Active
11 | CCOC(=O)c1ncn2c1CN=C(c1ccc(F)cc1)c1cc(Cl)ccc1-2 | 188 | 212 | 1.25 | –
12 | CNC(=O)c1ncn2c1CN=C(c1ccc(Cl)cc1)c1cc(Cl)ccc1-2 | > 10000 | – | – | –
13 | CN1C(=O)CN=C(c2ccccc2F)c2cc([N+](=O)[O-])ccc21 [FLUNITRAZEPAM] | 5.17 | 6.5 | 1.68 | Ratio Ki [4]: 1.6; Activity [15]: Active
14 | CN1C(=O)CN=C(c2ccccc2)c2cc(Cl)ccc21 | – | – | – | Activity [16]: Active; Activity [17]: Active
15 | CCOC(=O)c1ncn2c1CN=C(c1cccc3ccccc13)c1cc(Cl)ccc1-2 | 186 | 216 | 1.3 | –
16 | Clc1ccc(C2=NCc3c(-c4nnn[nH]4)ncn3-c3ccc(Cl)cc32)cc1 | > 10000 | – | – | –
17 | CCOC(=O)c1ncn2c1CN=C(c1ccc(Cl)cc1)c1cc(Cl)ccc1-2 | 236 | 210 | 1.3 | –
18 | CCOC(=O)c1ncn2c1CN=C(c1ccc(OC)cc1)c1ccccc1-2 | 110 | 120 | 0.78 | –
19 | CCOC(=O)c1ncn2c1CN(C)C(=O)c1cc(F)ccc1-2 [FLUMAZENIL] | 1.9 | – | – | Activity [5]: Active
20 | N#Cc1ncn2c1CN=C(c1ccc(Cl)cc1)c1cc(Cl)ccc1-2 | 1650 | – | – | –
21 | CCOC(=O)c1ncn2c1CN=C(c1ccc(Cl)cc1)c1ccccc1-2 | 12.7 | 22.5 | 0.84 | Ratio Ki [4]: 0.87; Activity [5]: Active; Activity [18]: 13%; Activity [19]: 1%; Activity [6]: 3.6%; Activity [7]: 6.3%; Activity [8]: -7%; Activity [9]: -18%; Activity [10]: -0.5%; Activity [11]: 0%; Activity [12]: Active; Activity [13]: Active; Activity [14]: Active
22 | CCOC(=O)c1ncn2c1CN=C(c1ccc(C)cc1)c1cc(Cl)ccc1-2 | 199 | 178 | 1.05 | –
23 | CCOC(=O)c1ncn2c1CN=C(c1ccc(Cl)cc1)c1ccc3ccccc3c1-2 | > 10000 | – | – | –
